hIAP inh – human IAP inhibition. purified IAP, CDP-Star luminescence, 30 min. actives 0.12% (n = 330,000). inhibition, % at 10 µM;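 active = inhibition reaching a set limit with compound at 10 µM in the primary screen, cut at about 35% in these data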;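 also: plate controls were DMSO wells with enzyme for no effect and no-enzyme buffer wells for full effect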
Target sequence (P09923 whole entry, looked up): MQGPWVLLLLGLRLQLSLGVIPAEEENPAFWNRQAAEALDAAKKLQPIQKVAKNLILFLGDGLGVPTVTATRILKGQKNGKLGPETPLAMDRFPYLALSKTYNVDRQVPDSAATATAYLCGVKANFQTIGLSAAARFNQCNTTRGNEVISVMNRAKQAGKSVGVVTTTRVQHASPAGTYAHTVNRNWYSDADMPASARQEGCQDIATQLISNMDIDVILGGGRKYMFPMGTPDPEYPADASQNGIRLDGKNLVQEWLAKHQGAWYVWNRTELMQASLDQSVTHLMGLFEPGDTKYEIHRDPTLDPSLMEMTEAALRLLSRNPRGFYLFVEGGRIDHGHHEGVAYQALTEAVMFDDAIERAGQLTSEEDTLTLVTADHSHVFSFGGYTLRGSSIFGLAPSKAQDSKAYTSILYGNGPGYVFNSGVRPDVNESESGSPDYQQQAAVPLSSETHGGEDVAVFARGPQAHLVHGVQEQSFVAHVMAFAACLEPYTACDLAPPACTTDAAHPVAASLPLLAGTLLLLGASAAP
bIAP inhibitor – blocks bovine intestinal alkaline phosphatase activity. purified bovine IAP, CDP-star luminescence, 30 min. 190,000 tested, under 10 active. inhibition, % at 20 µM. AID 1019;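 active = over 50% inhibition of intestinal alkaline phosphatase at 20 µM in the single-dose screen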
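test system = bovine IAP enzyme | medium = DEA buffer 100 mM, pH 9.8, with MgCl2 1.0 mM, ZnCl2 0.02 mM | detection = luminescence | dosing = single compound dose of 20 µM, 2% DMSO final | incubation = 30 min reaction at room temperature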
bIAP act – intestinal alkaline phosphatase (bovine) activation; purified bovine IAP, CDP-star luminescence, 30 min; stronger effect = higher value; fold of DMSO-control signal, blank-subtracted; actives 0.17% (n = 200,000); AID 1016; activation factor at 20 µM;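 active = activation factor of 2 or more at 20 µM, a signal rise over negative controls twice the positive control's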
mIAP act – increases mouse intestinal alkaline phosphatase activity; activation factor at 10 µM; muIAP, CDP-Star luminescence, 30 min; stronger effect = higher value; 1 = vehicle-only enzyme signal, 0 = enzyme-free wells; AID 2805; actives 0.24% (n = 330,000);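 active = activation factor of at least 2 at 20 µM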
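System: mouse IAP enzyme. Reagent: CDP-Star chemiluminescent phosphatase substrate. Benchmarks: DMSO wells, no-enzyme wells. Times: 30 min enzyme-substrate-compound incubation at room temperature. Detection: luminescence from enzymatic CDP-Star hydrolysis. Doses: test compounds delivered from DMSO solution.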
hIAP act – increases human intestinal alkaline phosphatase activity. P09923. purified human IAP, CDP-Star luminescence, 30 min; stronger effect = higher value; 1 = vehicle-only enzyme, 0 = enzyme-free background. activation factor at 10 µM. actives 0.16% (n = 330,000). AID 2524;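 active = activation factor of the enzyme at least 2-fold when tested at 20 µM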
mIAP inh – blocks mouse intestinal alkaline phosphatase; purified mouse IAP, CDP-Star luminescence, 30 min; inhibition, % at 10 µM; actives 0.2% (n = 330,000); AID 2806;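 active = inhibition of at least 40% at 10 µM in the primary screen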;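 also: plate controls were DMSO with enzyme for no effect and no enzyme wells for full effect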
hIAP act confirm – human IAP activation confirmation | shares compounds with hIAP act | purified IAP, CDP-Star luminescence, 30 min; stronger effect = lower value | activation (%Activity, negative = activation), % at 8.3 µM | actives 10% (n = 880) | AID 434926;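 active = at least twofold enzyme activation in any of six single-dose repeats, which the averaged readout prints as negative percent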
The depositor's hits bear a star; . = not tested or not shown. Compounds with a hit are over-represented: about 0.72% of the library has one in this group of screens.

SMILES	hIAP inh	bIAP inhibitor	bIAP act	mIAP act	hIAP act	mIAP inh	hIAP act confirm
CC1(C)C[C@@H](O)CC2(C1)C[C@]1(C)CC(O)[C@H]2C(C)(C)C1 (stereo partly specified)	-105	.	.	0.94	2.1*	6	-93*
CC(=O)NNC(=S)Nc1cc(S(=O)(=O)N(C)C)ccc1C	-82	2	1	0.94	1.8	6	.
O=C(N/N=C/c1cccc([N+](=O)[O-])c1)c1nc2ccccc2c(=O)[nH]1	-140	.	.	0.74	2.4*	26	33
N#C/C(=C/c1ccc(O)c(O)c1)c1nc2ccccc2[nH]1	58*	.	.	0.64	0.42	36	4
Cc1cnc(C(=O)NNC(=O)c2ccc(Br)cc2)cn1	-122	.	.	0.86	2.2*	14	-38
CS(=O)(=O)N1CCC(C(=O)Nc2cccc(F)c2)CC1	-14	.	.	1.1	1.1	-5	.
Nc1ccccc1-c1nnc(-c2ccc(-c3ccccc3)cc2)o1	-100	27	0.7	1.1	2*	-9	-46
Cc1ccc(NC(=S)NC2CC3CCCC(C2)N3Cc2ccco2)cc1 (stereo unspecified)	-7	-11	1.1	1.5	1.1	-53	.
c1ccc(Cn2c(CNc3nc4ccccc4n3CCN3CCCCC3)nc3ccccc32)cc1	-93	11	0.9	1.6	1.9	-59	.
CCOc1ccc(/C=N/NC(=O)c2ccc(F)cc2)cc1CN1CC2CC(C1)c1cccc(=O)n1C2 (stereo unspecified)	7	.	.	0.99	0.93	1	.
O=C(C1CCN(C2CC(=O)N(c3cccc(Cl)c3)C2=O)CC1)N1CCCC1 (stereo unspecified)	-194	-4	1	1.1	2.9*	-10	-27
c1ccc(SCCN2CCN(c3ccccc3)CC2)cc1	3	.	.	0.95	0.97	5	.
COC(=O)/C(C#N)=C/c1c(Oc2cc(C)cc(C)c2)nc2ccccn2c1=O	-103	.	.	0.88	2*	12	1
COc1ccc(C)cc1NC(=S)NNC(=O)c1ccccc1Cl	-110	-32	1.3	0.86	2.1*	14	2
O=C(CCCN1C(=O)/C(=C\c2ccccc2)SC1=S)Nc1ccc(O)cc1C(=O)O	-4	.	.	1	1	0	.
COc1ccc(NC(=O)CN(c2cc(C)cc(C)c2)S(=O)(=O)c2c(C)noc2C)cc1	7	5	1	1.7	0.93	-66	.
COc1ccc(-n2ccn(CC(=O)Nc3ccc(OC)cc3OC)c(=O)c2=O)cc1	44*	.	.	1	0.56	-1	-1
Cc1cccc(C(=O)OCN2C(=O)c3ccccc3C2=O)c1[N+](=O)[O-]	42*	.	.	0.97	0.58	3	10
CC(=O)c1c(COC(=O)c2ccccc2Cl)nc2ccccc2[n+]1[O-]	6	.	.	0.96	0.94	4	.
COC(=O)c1cc(OC)c(OC)cc1NC(=O)CSc1nnc(-c2cccnc2)n1C	-115	1	1	1.1	2.1*	-9	-12
O=C(N/N=C/c1c(F)cccc1Cl)c1cc(C2CC2)[nH]n1	-105	.	.	1	2*	-1	38
CC(C)(C)c1cccc(C2(O)C(=O)c3ccccc3C2=O)c1O	58*	.	.	0.95	0.42	5	5
O=C(NCCCN1CCOCC1)c1ccc2c(c1)N(Cc1ccc(Cl)cc1)C(=O)c1ccccc1S2=O (stereo unspecified)	37*	.	.	0.92	0.63	8	-48*
Cc1c(C)n(Cc2ccccc2)c2ccc(C(=O)O)cc12	2	.	.	0.98	0.98	2	.
COc1ccccc1C(=O)NNC(=O)c1csc(N2CCOCC2)n1	-105	.	.	0.98	2*	2	2
SMILES	hIAP inh	bIAP inhibitor	bIAP act	mIAP act	hIAP act	mIAP inh	hIAP act confirm
CCc1cc(-c2n[nH]c(C)c2-c2nc3ccccc3s2)c(O)cc1OCC(=O)NN	-130	-103	2*	1.1	2.3*	-15	-9
COc1cc(C(=O)NC(=S)NNC(=O)c2cnccn2)cc(OC)c1OC	-116	31	0.7	0.76	2.2*	24	-22
CC(C)[C@H](NC(=O)c1ccc(Cl)cc1)C(=O)OCC(=O)N1CCN(c2ccccc2)CC1	4	.	.	1.1	0.96	-9	.
Cc1ccc(NC(=O)c2sc3ccccc3c2Cl)nc1	-110	1	1	0.98	2.1*	2	-29
CNC(=S)NC1CC2CCC(C1)N2Cc1ccccc1 (stereo unspecified)	7	10	0.9	1	0.93	-2	.
CC(=O)Nc1ccc(NC(=O)C2CC(=O)N(C(C)C)C2)cc1 (stereo unspecified)	37*	.	.	0.9	0.63	10	20
COc1ccc(C(CNC(=O)CCNS(=O)(=O)c2ccc(C)cc2)N2CCOCC2)cc1 (stereo unspecified)	-5	.	.	0.96	1	4	.
O=C(CCCCC(=O)NNC(=O)COc1ccccc1)NNC(=O)COc1ccccc1	-151	.	.	0.84	2.5*	16	-88*
COc1cccc(/C=N/NC(=O)c2cc(-c3cccn3C)n[nH]2)c1O	-145	-2	1	0.64	2.4*	36	-1
CSc1ccc(CCNC(=O)c2cccc3c2C(=O)N(C2CCCCC2)C3)cc1	-33	.	.	0.91	1.3	9	.
C[C@H](CO)N1C[C@H](C)[C@@H](CN(C)C(=O)NC2CCCCC2)Oc2ccc(NC(=O)NC3CCCCC3)cc2C1=O	4	.	.	1.9	0.96	-93	.
COc1ccc(OC)c(NC(=O)c2cc(-c3ccc(C)cc3O)n[nH]2)c1	-116	-37	1.4	1	2.2*	-4	-36
CC(/C=N/NC(=O)CCn1nnc2ccccc21)=C\c1ccccc1	35*	-52	1.5	0.97	0.65	3	-89*
CCOC(=O)C1CCN(C(=O)COC(=O)C2CCN(S(=O)(=O)c3ccc(C)c(C)c3)CC2)CC1	-2	.	.	1	1	-2	.
CC1(C(=O)O)CCC(C(=O)NNC(=O)c2ccccc2Cl)C1(C)C (stereo unspecified)	10	.	.	0.86	0.91	14	.
O=C(NCCN1CCOCC1)N1CCOCC1	15	13	0.9	0.91	0.85	9	.
CCc1cc(Cn2nc(-c3ccccc3)cc2C(=O)O)on1	12	.	.	1.1	0.88	-6	.
O=C(Nc1ccnn1C1CCN(Cc2ccccc2)CC1)C1CCCC1	-18	.	.	1.1	1.2	-12	.
COc1cccc(CC(=O)N(CCC2=CCCCC2)c2c(N)n(Cc3ccccc3)c(=O)[nH]c2=O)c1	-8	.	.	0.98	1.1	2	.
Cc1ccc2occ(/C=N/NC(=O)c3ccncc3)c(=O)c2c1	-131	.	.	0.9	2.3*	10	-31
CC(NC(=S)NC1CCCCC1)c1ccc(C(C)(C)C)cc1 (stereo unspecified)	-133	.	.	5.3*	2.3*	-431	-20
CC1=C/C(=C\C=C(C#N)C#N)N(C)c2ccccc21	36*	.	.	0.76	0.64	24	4
CC1(C)CN(c2cccc(Br)c2)C1=O	2	2	1	1	0.97	0	.
CNC(=S)NNC(=O)c1cccn(Cc2cccc(Cl)c2)c1=O	-101	-35	1.3	0.82	2*	18	6

Screens: PubChem, Sanford-Burnham Center for Chemical Genomics
